Here are results for one compound from ChEMBL document CHEMBL4480410, “Targeting the MKK7-JNK (Mitogen-Activated Protein Kinase Kinase 7-c-Jun N-Terminal Kinase) Pathway with Covalent Inhibitors” (J Med Chem, 2019).

Molecules are shown by their SMILES. In brackets after ≈: the same amount, converted by molar mass.

What is called inhibition is the share of the control response that was lost under treatment. One may read the microsomal CLint as the rate of metabolic loss divided by the concentration. Read a low microsomal CLint as slow turnover. The Papp A→B is the apparent permeability from the apical to the basolateral side of a cell layer.

The target in data set [1] is Serine/threonine-protein kinase mTOR (Homo sapiens) (UniProt P42345). Briefly: Inhibition of mTOR (unknown origin) at 1 uM by proQinase-based assay relative to control.
A short description of another data set: in vitro. The following applies: mouse, liver microsomes. In general terms: Liver microsomes are a subcellular fraction often used to study metabolism.
Data set [2] has as its target T1, Tyrosine-protein kinase ITK/TSK (Homo sapiens) (UniProt Q08881).
T1 sequence (whole entry): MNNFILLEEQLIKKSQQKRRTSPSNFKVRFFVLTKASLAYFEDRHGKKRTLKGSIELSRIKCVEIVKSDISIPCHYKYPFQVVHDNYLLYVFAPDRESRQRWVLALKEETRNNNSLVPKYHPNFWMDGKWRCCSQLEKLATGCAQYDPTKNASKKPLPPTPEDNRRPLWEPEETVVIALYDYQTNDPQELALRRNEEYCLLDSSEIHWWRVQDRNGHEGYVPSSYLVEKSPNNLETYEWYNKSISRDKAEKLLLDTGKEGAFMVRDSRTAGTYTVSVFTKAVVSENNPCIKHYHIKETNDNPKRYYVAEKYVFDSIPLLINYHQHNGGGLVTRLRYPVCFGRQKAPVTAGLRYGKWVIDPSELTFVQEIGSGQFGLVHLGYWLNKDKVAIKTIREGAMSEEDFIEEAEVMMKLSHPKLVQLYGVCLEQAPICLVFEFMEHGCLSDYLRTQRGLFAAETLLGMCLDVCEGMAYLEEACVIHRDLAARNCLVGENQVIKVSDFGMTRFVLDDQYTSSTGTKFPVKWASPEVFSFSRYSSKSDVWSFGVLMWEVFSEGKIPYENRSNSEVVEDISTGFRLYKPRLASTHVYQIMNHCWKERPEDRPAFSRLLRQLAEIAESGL
Briefly: Inhibition of ITK (unknown origin) at 1 uM by proQinase-based assay relative to control.

The nature of data set [3]: Kinetic solubility of the compound in Hepes buffer at pH 7.4 after 90 mins. The following applies: read-out: Kinetic_solubility. Type of data set: physicochemical. The method, boiled down: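 Compound diluted from 10 mM DMSO stock to 500 µM final in 50 mM Hepes, pH 7.4, shaken 90 min at room temperature. Filtered through 0.2 µm PVDF, then OD scanned 250–500 nm in 10 nm steps. Solubility taken from AUC, normalized to a dilution in acetonitrile.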

Data set [4] is described as follows: Apparent permeability across apical to basolateral side in human Caco2 cells at 5 uM after 2 hrs by transwell membrane based assay. The following applies: Caco-2. The data set is classed as ADME, cell-based. The method, boiled down: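 10 mM DMSO stock diluted to 5 µM final in HBSS pH 7.4; 2 h at 37 °C, 5% CO2 on Caco-2 monolayers grown 21 days on transwell membranes.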

In data set [5] the target is Tyrosine-protein kinase Blk (Homo sapiens) (UniProt P51451). Put plainly: Inhibition of BLK (unknown origin) at 1 uM by proQinase-based assay relative to control.
Sequence of Tyrosine-protein kinase Blk (Homo sapiens) (P51451 2-505 limits assumed): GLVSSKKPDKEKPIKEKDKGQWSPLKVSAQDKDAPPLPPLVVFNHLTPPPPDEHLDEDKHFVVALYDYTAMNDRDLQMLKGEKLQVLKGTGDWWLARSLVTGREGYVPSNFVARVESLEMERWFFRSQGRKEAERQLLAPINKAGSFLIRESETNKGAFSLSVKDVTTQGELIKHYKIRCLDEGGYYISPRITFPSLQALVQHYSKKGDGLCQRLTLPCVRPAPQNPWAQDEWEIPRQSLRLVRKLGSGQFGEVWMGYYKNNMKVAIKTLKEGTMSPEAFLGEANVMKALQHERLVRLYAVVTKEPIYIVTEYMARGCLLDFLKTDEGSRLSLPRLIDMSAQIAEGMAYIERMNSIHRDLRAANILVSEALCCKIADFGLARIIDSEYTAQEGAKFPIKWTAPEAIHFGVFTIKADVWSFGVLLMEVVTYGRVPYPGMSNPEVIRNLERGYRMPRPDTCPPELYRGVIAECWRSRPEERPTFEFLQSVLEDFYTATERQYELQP
Data set [6] addresses T2, Cytoplasmic tyrosine-protein kinase BMX (Homo sapiens) (UniProt P51813).
T2 sequence (whole entry): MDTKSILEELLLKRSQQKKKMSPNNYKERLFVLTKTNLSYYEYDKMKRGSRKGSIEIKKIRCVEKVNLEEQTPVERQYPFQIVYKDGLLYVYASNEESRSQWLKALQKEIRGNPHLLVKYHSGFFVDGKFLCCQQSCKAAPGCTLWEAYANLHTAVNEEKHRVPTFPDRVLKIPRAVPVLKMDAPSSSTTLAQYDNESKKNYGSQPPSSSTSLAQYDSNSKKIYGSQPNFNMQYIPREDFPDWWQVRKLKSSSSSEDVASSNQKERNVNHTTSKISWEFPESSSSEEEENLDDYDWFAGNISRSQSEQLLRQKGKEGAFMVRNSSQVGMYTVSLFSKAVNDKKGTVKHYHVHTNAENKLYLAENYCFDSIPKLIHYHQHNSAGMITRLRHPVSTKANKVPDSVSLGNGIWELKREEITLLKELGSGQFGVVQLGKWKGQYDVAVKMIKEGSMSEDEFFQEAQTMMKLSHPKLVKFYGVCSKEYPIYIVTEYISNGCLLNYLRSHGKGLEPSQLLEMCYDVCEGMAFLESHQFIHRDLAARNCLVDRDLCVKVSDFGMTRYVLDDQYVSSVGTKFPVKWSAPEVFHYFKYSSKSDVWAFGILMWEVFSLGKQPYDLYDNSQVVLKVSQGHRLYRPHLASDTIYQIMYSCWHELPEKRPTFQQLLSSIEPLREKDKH
Put plainly: Inhibition of BMX (unknown origin) at 1 uM by proQinase-based assay relative to control.

Data set [7] has as its target T3, Tyrosine-protein kinase JAK3 (Homo sapiens) (UniProt P52333).
T3 sequence (whole entry): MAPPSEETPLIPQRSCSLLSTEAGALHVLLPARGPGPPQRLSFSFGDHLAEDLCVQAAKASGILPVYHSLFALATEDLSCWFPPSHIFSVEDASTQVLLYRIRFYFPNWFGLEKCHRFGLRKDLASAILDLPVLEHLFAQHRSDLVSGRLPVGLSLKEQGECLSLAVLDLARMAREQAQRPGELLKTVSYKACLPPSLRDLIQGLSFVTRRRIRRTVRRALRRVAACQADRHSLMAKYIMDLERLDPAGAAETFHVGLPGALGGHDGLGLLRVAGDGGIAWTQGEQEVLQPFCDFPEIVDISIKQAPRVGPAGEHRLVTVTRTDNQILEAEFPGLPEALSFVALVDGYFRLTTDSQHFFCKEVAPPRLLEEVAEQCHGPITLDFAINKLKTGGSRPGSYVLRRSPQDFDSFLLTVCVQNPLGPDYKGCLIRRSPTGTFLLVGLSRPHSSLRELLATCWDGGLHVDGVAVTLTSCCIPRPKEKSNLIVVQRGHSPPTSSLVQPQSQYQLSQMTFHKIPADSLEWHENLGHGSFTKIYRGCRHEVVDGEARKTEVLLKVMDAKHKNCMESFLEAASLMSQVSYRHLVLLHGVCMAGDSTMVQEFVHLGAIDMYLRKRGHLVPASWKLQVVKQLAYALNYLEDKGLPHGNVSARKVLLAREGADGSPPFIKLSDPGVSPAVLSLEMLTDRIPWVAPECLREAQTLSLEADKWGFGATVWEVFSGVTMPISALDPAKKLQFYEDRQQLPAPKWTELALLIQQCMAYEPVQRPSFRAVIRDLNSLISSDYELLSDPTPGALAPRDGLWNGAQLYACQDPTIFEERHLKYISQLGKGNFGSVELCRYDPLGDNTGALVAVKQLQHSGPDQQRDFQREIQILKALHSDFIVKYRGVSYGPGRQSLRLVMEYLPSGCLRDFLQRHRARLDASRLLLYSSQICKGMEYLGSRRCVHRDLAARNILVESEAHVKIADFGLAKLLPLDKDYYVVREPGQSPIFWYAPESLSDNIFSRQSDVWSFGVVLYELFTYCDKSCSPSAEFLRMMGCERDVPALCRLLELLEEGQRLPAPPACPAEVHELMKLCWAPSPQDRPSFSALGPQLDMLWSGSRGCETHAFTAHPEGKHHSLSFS
Put plainly: Inhibition of JAK3 (unknown origin) at 1 uM by proQinase-based assay relative to control.

For the compound `C=CC(=O)N1CCC[C@@H](n2nc(-c3cn(-c4ccc(C(C)=O)cc4)nn3)c3c(N)ncnc32)C1`, the inhibition in data set [1], in data set [2], in data set [5], in data set [6] and in data set [7] was above 50% in each case. The microsomal CLint at 1 h, 3 µM in the data set “in vitro” was found to be 124 µL/min/mg. In addition, in data set [3], the solubility kinetic at 1.5 h worked out at 8 µM (≈ 3.66 µg/mL). For the same compound, the Papp A→B at 2 h, 5 µM in data set [4] came out at 20 ×10⁻⁶ cm/s.
